Source: PubChem (Johns Hopkins Ion Channel Center)
This is a sample that favours compounds with a hit; in the whole collection about 3.5% have one here.
MrgX1 agonist: agonists of human MrgX1 receptor, primary screen, HEK293 cells, Fluo-4 calcium flux; Mas-related G-protein coupled receptor member X1 (Homo sapiens), Q96LB2; Fluo-4 calcium fluorescence, agonist mode; stronger effect = higher value; B-score at 10 µM; 310,000 compounds, 0.44% hits; AID 588627, 2011;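 active = calcium response B-score plate-corrected fluorescence ratio at least 3 library SD, with starting fluorescence B-score inside 5 SD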
Target sequence (Q96LB2 whole entry, looked up): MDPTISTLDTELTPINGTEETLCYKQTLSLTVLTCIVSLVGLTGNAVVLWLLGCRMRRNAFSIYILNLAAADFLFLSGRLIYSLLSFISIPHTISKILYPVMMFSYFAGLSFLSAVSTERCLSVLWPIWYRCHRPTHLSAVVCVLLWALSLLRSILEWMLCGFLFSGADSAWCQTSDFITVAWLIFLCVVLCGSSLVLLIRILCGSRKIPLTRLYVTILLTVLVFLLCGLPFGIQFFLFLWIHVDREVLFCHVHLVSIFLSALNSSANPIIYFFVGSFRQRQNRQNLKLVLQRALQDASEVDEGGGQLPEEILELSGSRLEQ
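Assay system: MrgX1-expressing HEK293 cells / Amount: fifteen thousand cells per well / Doses: test compound in the initial addition of three / Timing: cells plated overnight, dye loaded 0.5 h 37 °C, 0.5 h room temperature / Technique: kinetic calcium dye fluorescence, Fluo-4 NW / Control set: positive and negative controls per plate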
MrgX1 antag: antagonists of human MrgX1 receptor, primary screen, HEK293 cells, Fluo-4 calcium flux. Mas-related G-protein coupled receptor member X1 (Homo sapiens), Q96LB2. BAM8-22 antagonism; stronger effect = lower value. B-score at 10 µM. 310,000 compounds, 1.3% hits. AID 588676, 2011;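 active = calcium-response B-score plate-corrected more than 3 library SD below zero, starting fluorescence within 5 deviations, no agonist response on first addition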;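 also: peak minus trough fluorescence over baseline after final BAM8-22 challenge near maximal dose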
RGS4 block: RGS4 inhibitors, primary screen, cell-based, HEK293 M3R inducible RGS4, calcium flux. Regulator of G-protein signaling 4 (Homo sapiens), P49798. Fluo-4 calcium flux; stronger effect = higher value; triggered by carbachol at its EC20. B-score at 10 µM. 310,000 compounds, 0.45% hits. AID 463165, 2010;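 active = B-score, a plate-corrected calcium signal, over three deviations above library mean, with baseline fluorescence within five deviations of library mean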;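 also: RGS4 expression induced by doxycycline in cells with stable M3 receptor; B-score is computed from the integrated fluorescence ratio over baseline after carbachol; higher B-score means a larger calcium signal and so more RGS4 inhibition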
Target sequence (P49798 whole entry, looked up): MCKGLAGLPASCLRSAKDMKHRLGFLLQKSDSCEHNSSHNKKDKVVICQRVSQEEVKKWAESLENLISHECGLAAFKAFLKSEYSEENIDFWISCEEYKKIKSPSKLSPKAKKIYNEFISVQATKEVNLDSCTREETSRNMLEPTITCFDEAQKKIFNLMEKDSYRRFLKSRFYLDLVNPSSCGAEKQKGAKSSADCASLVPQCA
RGS4 act: RGS4 potentiators or activators, primary screen, cell-based, HEK293 M3R inducible RGS4, calcium flux; 310,000 compounds, 0.92% hits; B-score at 10 µM; AID 463111, 2010; carbachol calcium flux Fluo4; stronger effect = lower value;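 active = B-score of the integrated calcium signal more than 4 SD below the library mean, with starting fluorescence not abnormally high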;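 also: negative B-score means reduced calcium response which marks RGS4 activation or potentiation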
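Assay system: Inducible-RGS4 HEK293 cells carrying M3 receptor | Schedule: Compound preincubation 20 min at room temperature before agonist | Signal: Kinetic calcium fluorescence imaging with Fluo4-AM dye, 2 µM | Read-out basis: B score from integrated fluorescence ratio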
MrgX1 allo act: positive allosteric modulators of MrgX1, primary screen, HEK293 cells, Fluo-4 calcium flux; Mas-related G-protein coupled receptor member X1 (Homo sapiens), Q96LB2; FDSS; stronger effect = higher value; B-score at 10 µM; 310,000 compounds, 0.63% hits; AID 588675, 2011;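 active = plate-corrected calcium response at least 3 library SD above typical, normal starting fluorescence, not activating the receptor alone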;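 also: compound read alongside a low EC10 to EC30 dose of BAM8-22 agonist; peak minus trough fluorescence over baseline measured at the second addition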
MrgX1 antag conf: MrgX1 receptor antagonists, duplicate retest, confirmation, HEK293 cells, Fluo-4 calcium flux; shares compounds with MrgX1 antag; BAM8-22 calcium flux; stronger effect = lower value; remaining BAM8-22 calcium response % of control (stronger effect = lower value), % at 10 µM; 2,300 compounds, 19% hits; AID 602420, 2012;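 active = remaining agonist calcium response no higher than 100% minus 3 SD of agonist-only control wells, with starting fluorescence near control levels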;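 also: agonist BAM8-22 given at a near maximal EC90 to ECmax level; peak minus minimum fluorescence divided by baseline after agonist addition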
HEK293 Ca flux: nonspecific calcium signal in parental HEK293, confirmation, counter-screen for MrgX1 antagonist project, parental HEK293 cells, Fluo-4 calcium flux; shares compounds with MrgX1 antag; Fluo-4 calcium fluorescence, FDSS; fluorescence ratio F(max-min)/F0 at 10 µM; 4,000 compounds, 2% hits;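 active = duplicate-averaged calcium fluorescence ratio at least three times the standard deviation of buffer wells, a nonspecific response in parental cells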
HEK293 Ca counter: calcium response in parental HEK293 cells, primary screen, counter-screen for MrgX1 allosteric activator project, cell-based, Fluo-4 calcium flux, duplicate; fluorescence ratio F(max-min)/F0 at 10 µM; shares compounds with MrgX1 antag; 4,000 compounds, 0.4% hits; Fluo-4 fluorescence ratio; stronger effect = higher value;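 active = calcium fluorescence ratio, averaged over duplicates, at least 3 SD of the buffer-well ratio, meaning a nonspecific response in receptor-free cells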;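 also: untransfected parental HEK293 lacking MrgX1 used as counterscreen for MrgX1 allosteric activators; fluorescence change taken during the second addition on a kinetic imager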
HEK293 Ca cntr2: calcium response in parental HEK293 cells, primary screen, counter-screen for MrgX1 agonist project, cell-based, Fluo-4 calcium flux, duplicate, agonist mode; AID 624115, 2012; shares compounds with MrgX1 antag; 4,000 compounds, 8.7% hits; fluorescence ratio F(max-min)/F0 at 10 µM; Fluo-4 calcium fluorescence (FDSS); stronger effect = higher value;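 active = calcium fluorescence ratio at least three times the spread of buffer wells, meaning a non-specific response in parental cells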
An asterisk follows results filed as active; i = inactive; . = not tested or not shown.

SMILES | MrgX1 agonist | MrgX1 antag | RGS4 block | RGS4 act | MrgX1 allo act | MrgX1 antag conf | HEK293 Ca flux | HEK293 Ca counter | HEK293 Ca cntr2
COc1cccc(C(=O)c2c[nH]c(C(=O)NCc3cccs3)c2)c1 | i | -7.8* | i | i | i | i | i | i | i
CCOC(=O)c1ccc(NC(=O)CSc2nc(=O)n3cccc(C)c3n2)cc1 | i | i | i | i | i | . | . | . | .
CC(C)C[C@H](NC(=O)N1CCn2c1nc1ccccc12)C(=O)NCC1CCCO1 (stereo not given in full) | i | i | i | i | i | . | . | . | .
Cc1ccc(S(=O)(=O)NC(=O)c2ccccc2)cc1C(C)C | i | -8.1* | i | i | i | i | i | i | i
CC1=Nc2ccc3ccccc3c2C1(C)C | i | -5.8* | i | i | i | i | i | i | i
O=C(O)c1ccc(NC(=S)NC(=O)c2ccc(-c3ccccc3)cc2)cc1 | i | -5.2* | i | i | i | 82%* | i | i | i
CCN(c1cccc(C)c1)S(=O)(=O)c1cc2c3c(c1)CCN3C(=O)CC2 | i | -11* | i | i | i | 77%* | i | i | i
COc1cccc(OCCCOc2ccccc2C(C)C)c1 | i | -6.9* | i | i | i | i | i | i | i
CCNC(=O)C1CCCN1C(=O)C(CCCN=C(N)N)NC(=O)C(CC(C)C)NC(=O)C(Cc1cn(Cc2ccccc2)cn1)NC(=O)C(Cc1ccc(O)cc1)NC(=O)C(CO)NC(=O)C(Cc1c[nH]c2ccccc12)NC(=O)C(Cc1cnc[nH]1)NC(=O)C1CCC(=O)N1 (stereo not given) | i | i | i | i | i | . | . | . | .
Cc1cc(C2N=C(N)Nc3nc4ccccc4n32)c(C)n1-c1ccccc1Cl (stereo not given) | i | -5.5* | i | i | i | i | i | i | i
N#CC1=C(N)Oc2cc(N)ccc2C1c1ccccc1F (stereo not given) | i | i | i | i | i | . | . | . | .
Cc1cc(C(=O)OCC(=O)N2CCN(c3ccccc3)CC2)c2ccccc2n1 | i | -5.5* | i | i | i | i | i | i | i
Cc1nc2sc3c(c2c(=O)o1)CC(C)(C)OC3 | i | -6.1* | i | i | i | i | i | i | i
CCCCCn1nc(C(=O)OCC(=O)c2c(N)n(C)c(=O)n(C)c2=O)c2ccccc2c1=O | i | i | i | i | i | . | . | . | .
COc1cccc(N=C2NC(=O)/C(=C/c3cc([N+](=O)[O-])ccc3O)S2)c1 | i | -11* | i | i | i | i | i | i | i
COC(=O)c1c(N2C(=O)[C@H]3[C@@H](C2=O)[C@]2(C(=O)Nc4ccccc42)N2CCC[C@@H]32)sc(C)c1C | i | i | i | i | i | . | . | . | .
CN(C(=O)COc1ccc(-c2nnco2)cc1)C1CCS(=O)(=O)C1 (stereo not given) | i | i | i | i | i | . | . | . | .
CCSc1nsc(NC(=O)Nc2cccc(F)c2)n1 | i | -7.4* | i | i | i | 78%* | i | i | i
CC[n+]1c(C)sc2cc(C)ccc21 | i | i | i | i | i | . | . | . | .
Cc1cnc(C(=O)NC2CCSc3ccccc32)cn1 (stereo not given) | i | i | i | i | i | . | . | . | .
COc1cccc(C(O)c2nc3ccccc3n2C(C)C)c1 (stereo not given) | i | -6.3* | i | i | i | i | i | i | i
COCCn1c(SCc2cccc([N+](=O)[O-])c2)nc2ccccc2c1=O | i | i | i | i | i | . | . | . | .
CCCN(CCC)CCOc1cc(C)ccc1C(C)C | i | i | i | i | i | . | . | . | .
CCCNC(=O)c1nc(C)n(-c2cc(Cl)ccc2Cl)n1 | i | -8.2* | i | i | i | 81%* | i | i | i
O=C(/C=C1\SC(=O)NC1=O)Nc1ccc(C(=O)O)cc1 | i | -10* | i | i | i | i | i | i | i
SMILES | MrgX1 agonist | MrgX1 antag | RGS4 block | RGS4 act | MrgX1 allo act | MrgX1 antag conf | HEK293 Ca flux | HEK293 Ca counter | HEK293 Ca cntr2
CCN1/C(=C/C=C/C=C/c2sc3ccccc3[n+]2CC)Sc2ccccc21 | i | i | i | i | i | . | . | . | .
CC(C)OCCCNC(=O)C1CC(=O)N(CCc2ccc(F)cc2)C1 (stereo not given) | i | i | i | i | i | . | . | . | .
Cc1ccc(C(=O)OCC(=O)N(C)C2CCS(=O)(=O)C2)cc1S(=O)(=O)N1CCCCC1 (stereo not given) | i | i | i | i | i | . | . | . | .
Cc1nn(CCC(=O)O)c2nc(-c3cccnc3)cc(C(F)(F)F)c12 | i | i | i | i | i | . | . | . | .
CCOc1ccccc1NC(=O)C(C)SCc1ccccc1 (stereo not given) | i | i | i | i | i | . | . | . | .
COc1ccc(-c2cc(C)no2)cc1S(=O)(=O)NCC(C)c1ccccc1 (stereo not given) | i | -6.7* | i | i | i | i | i | i | i
O=C(c1ccccc1)N1CCN(c2ncnc3sc4c(c23)CCC4)CC1 | i | -5.1* | i | i | i | i | i | i | i
COc1cc(C=C2C(=O)OC(c3ccccc3)OC2=O)cc(Br)c1O (stereo not given) | i | i | i | i | i | . | . | . | .
CCCCN1C2=C(C(=O)CC(C)(C)C2)C(c2ccccc2)C2=C1c1ccccc1C2=O (stereo not given) | i | i | i | i | i | . | . | . | .
CN(C(=O)COC(=O)c1cccnc1Nc1cccc(C(F)(F)F)c1)C1CCS(=O)(=O)C1 (stereo not given) | i | -5.7* | i | i | i | i | i | i | i
O=C(c1ccc2c(c1)OCO2)N1CCN(S(=O)(=O)c2ccc(Cl)cc2)CC1 | i | -4.5* | i | i | i | i | i | i | i
Cc1c(C(=O)N(C)Cc2cccc(F)c2)oc2c(Cl)cccc12 | i | i | i | i | i | . | . | . | .
